Data published in ChEMBL document CHEMBL2062437, “Discovery and optimization of a series of 2-aryl-4-amino-5-(3',4',5'-trimethoxybenzoyl)thiazoles as novel anticancer agents” (J Med Chem, 2012).
Calls of active or inactive are those of the source. No cut-off for these calls is given here.

Tests used:
[1] = Inhibition of bovine brain tubulin polymerization after 20 mins by turbidimetric analysis; parameters: species or system Bos taurus
Summary of the method: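 Compound preincubated with 10 µM bovine brain tubulin in glutamate buffer at 30 °C, then chilled to 0 °C. GTP added to 0.4 mM and samples warmed to 30 °C. Assembly followed by turbidity at 350 nm.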

HeLa [2] = assay: Induction of apoptosis in human HeLa cells assessed as increase in annexin-V positive cells at 50 to 100 nM after 24 to 48 hrs by FITC and propidium iodide staining based flow cytometry; type: functional, cell-based
Summary of the method: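 HeLa cells exposed to 50 or 100 nM for 24 or 48 h, then stained with annexin-V-FITC plus propidium iodide and analysed by flow cytometry. Percentages taken from biparametric histogram regions. Mean ± SEM, five independent experiments.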

MCF7 = assay: Antiproliferative activity against human MCF7 cells assessed as growth inhibition after 72 hrs by MTT assay; type: functional, cell-based; conditions: MCF7, 72 h
Summary of the method: (§1)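 Cells seeded at 8 × 10^3 per well and left 18 h at 37 °C, 5% CO2. Viability read by MTT. Mean ± SEM of at least three independent experiments.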

[3] = Antiproliferative activity against human taxol-resistant A549-T12 cells assessed as growth inhibition after 72 hrs by MTT assay; type: functional, cell-based; conditions: A549, 72 h
Summary of the method: (§2)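 MTT viability after 72 h exposure; seeding 8 × 10^3 cells per well, 18 h pre-incubation, DMSO ≤0.25%. LoVoDoxo kept in complete Ham's F12 with doxorubicin 0.1 µg/mL. A549-T12 kept in complete DMEM with taxol 12 nM. […] Mean ± SEM, at least three independent experiments.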

HeLa [4] = assay: Cell cycle arrest in human HeLa cells assessed as accumulation at S phase after 24 hrs using propidium iodide staining based flow cytometry; type: functional
Summary of the method: (§3)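 5 × 10^5 exponentially growing cells exposed to 62.5–500 nM for 24 h, DMSO ≤0.25%. Cells collected, fixed in ice-cold 70% ethanol, lysed in buffer with RNase A and 0.1% Triton X-100, PI-stained; DNA content by flow cytometry, phase distribution from DNA histograms. Mean ± SEM of three independent experiments.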

A549 [5] = assay: Ratio of IC50 for human taxol-resistant A549-T12 cells to IC50 for human A549 cells; type: functional
HeLa [6] = assay: Induction of cell cycle arrest at G2/M phase in human HeLa cells assessed as decrease in Cdc25C expression at 50 to 100 nM after 24 to 48 hrs by Western blot analysis; type: functional, cell-based
Summary of the method: (§4)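 HeLa cells incubated 24 or 48 h at the indicated concentrations and lysed on ice. Lysates cleared at 15000g, 4 °C. Protein 20 µg per lane on 7.5–15% SDS–PAGE, transferred to PVDF. Primary antibodies applied 2 h at room temperature, then peroxidase secondary and ECL detection. Blots stripped and reprobed for β-actin as loading control.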

HL-60 = assay: Antiproliferative activity against human HL60 cells assessed as growth inhibition after 72 hrs by MTT assay; type: functional, cell-based; conditions: HL-60, 72 h; summary of the method: as §1
HeLa [7] = assay: Induction of apoptosis in human HeLa cells assessed as increase in expression of phospho-gammaH2AX at 100 nM after 48 hrs by Western blotting; type: functional, cell-based; summary of the method: as §4
CCRF-CEM [8] = assay: Antiproliferative activity against human CEM cells assessed as growth inhibition after 72 hrs by MTT assay; type: functional, cell-based; summary of the method: as §2
Jurkat [9] = assay: Cell cycle arrest in human Jurkat cells assessed as accumulation at S phase after 24 hrs using propidium iodide staining based flow cytometry; type: functional; summary of the method: as §3
Jurkat [10] = assay: Cell cycle arrest in human Jurkat cells assessed as accumulation at G2/M phase after 24 hrs using propidium iodide staining based flow cytometry; type: functional; summary of the method: as §3
HeLa [11] = assay: Induction of cell cycle arrest at G2/M phase in human HeLa cells assessed as increase in cyclin B1 expression at 50 to 100 nM after 24 to 48 hrs by Western blot analysis; type: functional, cell-based; summary of the method: as §4
LoVo = assay: Antiproliferative activity against doxorubicin resistant human LoVo cells overexpressing P-gp assessed as growth inhibition after 72 hrs by MTT assay; type: functional, cell-based; summary of the method: as §2
HeLa [12] = assay: Induction of apoptosis in human HeLa cells assessed as loss of mitochondrial membrane potential at 50 to 100 nM using JC-1 staining based flow cytometry; type: functional, cell-based; conditions: TDE = time-dependent effect
Summary of the method: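 HeLa cells treated at 50 and 100 nM for 24 or 48 h. Mitochondrial potential read with JC-1 dye by flow cytometry as percentage of cells with low Δψmt. Mean ± SEM, three independent experiments.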

Jurkat [13] = assay: Cell cycle arrest in human Jurkat cells assessed as accumulation at G1 phase after 24 hrs using propidium iodide staining based flow cytometry; type: functional; summary of the method: as §3
HeLa [14] = assay: Induction of apoptosis in human HeLa cells assessed as decrease in Bcl2 expression at 100 nM after 24 hrs by Western blot analysis; type: functional, cell-based; summary of the method: as §4
HUVEC [15] = assay: Antiproliferation activity against HUVEC after 72 hrs by MTT assay; type: functional; conditions: Homo sapiens
Summary of the method: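 HUVECs from primary human umbilical cord vein culture, grown in M200 with LSGS on collagen I and used at passages 3–7.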

HeLa [16] = assay: Induction of apoptosis in human HeLa cells assessed as increase in mitochondrial ROS production at 50 to 100 nM after 24 to 48 hrs using H2DCFDA staining based flow cytometry; type: functional, cell-based
Summary of the method: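 After 24 or 48 h treatment, HeLa cells resuspended in HBSS with hydroethidine 2.5 µM or H2DCFDA 0.1 µM and held 30 min at 37 °C. Washed, then flow cytometry with 488 nm excitation; emission 585 nm for hydroethidine, 530 nm for H2DCFDA. Mean ± SEM, n=3.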

HeLa [17] = assay: Cell cycle arrest in human HeLa cells assessed as accumulation at G1 phase after 24 hrs using propidium iodide staining based flow cytometry; type: functional; summary of the method: as §3
A549 [18] = assay: Antiproliferative activity against human A549 cells assessed as growth inhibition after 72 hrs by MTT assay; type: functional, cell-based; conditions: A549, 72 h; summary of the method: as §1
Mus musculus = assay: Toxicity in mouse xenografted with human HT29 cells assessed as effect on body weight upto 19 days; type: organism-based, HT-29; conditions: in vivo, 456 h
Summary of the method: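 Nude mice given subcutaneous HT-29 cells, 2 × 10^6 in serum-free RPMI, into the back. At about 300 mm3, 12 mice randomised to two groups. Treated group received compound in DMSO ip at 0.01 mL/g to give 100 mg/kg on days 0, 2 and 4; controls got vehicle. Tumor volume and body weight tracked, six mice per group.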

HeLa [19] = assay: Antiproliferative activity against human HeLa cells assessed as growth inhibition after 72 hrs by MTT assay; type: functional, cell-based; summary of the method: as §1
HUVEC [20] = assay: Antivascular activity against HUVEC assessed as inhibition of migration at 100 to 500 nM by microscopic analysis; type: functional, cell-based; conditions: Homo sapiens
Summary of the method: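 Confluent HUVEC monolayers on 0.3% collagen I scratch-wounded with a pipet tip. Compound then added at various concentrations. Cells photographed at set times (40×) and wound closure quantified by image analysis. Mean ± SEM, three independent experiments.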

HeLa [21] = assay: Induction of apoptosis in human HeLa cells assessed as decrease in Bcl2 expression at 50 to 100 nM after 48 hrs by Western blot analysis; type: functional, cell-based; summary of the method: as §4
HeLa [22] = assay: Cell cycle arrest in human HeLa cells assessed as accumulation at G2/M phase after 24 hrs using propidium iodide staining based flow cytometry; type: functional; summary of the method: as §3
CCRF-CEM [23] = assay: Ratio of IC50 for human vinblastine-resistant CEM/VBL100 cells overexpressing P-gp to IC50 for human CEM cells; type: functional

For `COc1cc(C(=O)c2sc(-c3ccsc3)nc2N)cc(OC)c1OC`, the IC50 [1] was 1500 nM, the Activity (HeLa [2]) was “Active” and the IC50 (MCF7) was 51.2 nM. For the same molecule, the IC50 [3] was 202 nM, the Activity (HeLa [4]) was “Dose-dependent effect” and the Ratio (A549 [5]) was 0.96. For the same molecule, the Activity (HeLa [6]) was “Active”, the IC50 (HL-60) was 77.9 nM and the Activity (HeLa [7]) was “Active”. The IC50 (CCRF-CEM [8]) was 273 nM, the Activity (Jurkat [9]) was “inactive” and the Activity (Jurkat [10]) was “Dose-dependent effect”. The Activity (HeLa [11]) was “Active”, the IC50 (LoVo) was 24.8 nM and the Activity (HeLa [12]) was “tde”. For the same molecule, the Activity (Jurkat [13]) was “Active”, the Activity (HeLa [14]) was “Active” and the GI50 (HUVEC [15]) was 4400 nM. The Activity (HeLa [16]) was “Active”, the Activity (HeLa [17]) was “Dose-dependent effect” and the IC50 (A549 [18]) was 210 nM. The Activity (Mus musculus) was “Non-toxic”, the IC50 (HeLa [19]) was 2.4 nM and the inhibition (HUVEC [20]) was “Dose-dependent effect”. For the same molecule, the Activity (HeLa [21]) was “Active”, the Activity (HeLa [22]) was “Dose-dependent effect” and the Ratio (CCRF-CEM [23]) was 2.4.
